Here are results for six molecules from ChEMBL document CHEMBL1129310, “(Aminoalkyl)indole isothiocyanates as potential electrophilic affinity ligands for the brain cannabinoid receptor” (J Med Chem, 1996).

For orientation: IC50 means the concentration at which inhibition is half-maximal. Low values mean greater potency, high ones weaker potency.

The target in one assay is T1, Cannabinoid receptor 1 (Rattus norvegicus, UniProt P20272). Briefly: Binding affinity against brain cannabinoid receptor 1 using [3H]CP-55940 as radioligand at 0.25 nM concentration. In short, it runs like this: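 Rat brain P2 membranes (30 µg protein) were suspended in 20 mM potassium diethylmalonate pH 7.5 with 2.25 mM MgCl2 and 0.025% β-cyclodextrin, then incubated with [3H]CP-55940 for 1 h at 30 °C. Compounds came from DMSO stocks diluted through β-cyclodextrin. The reaction was stopped with BSA and glass-fibre filtration. Nonspecific binding was defined with 0.1 µM desacetyllevonantradol. Displacement curves were fitted by nonlinear regression, triplicate points.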
T1 sequence (P20272 whole entry): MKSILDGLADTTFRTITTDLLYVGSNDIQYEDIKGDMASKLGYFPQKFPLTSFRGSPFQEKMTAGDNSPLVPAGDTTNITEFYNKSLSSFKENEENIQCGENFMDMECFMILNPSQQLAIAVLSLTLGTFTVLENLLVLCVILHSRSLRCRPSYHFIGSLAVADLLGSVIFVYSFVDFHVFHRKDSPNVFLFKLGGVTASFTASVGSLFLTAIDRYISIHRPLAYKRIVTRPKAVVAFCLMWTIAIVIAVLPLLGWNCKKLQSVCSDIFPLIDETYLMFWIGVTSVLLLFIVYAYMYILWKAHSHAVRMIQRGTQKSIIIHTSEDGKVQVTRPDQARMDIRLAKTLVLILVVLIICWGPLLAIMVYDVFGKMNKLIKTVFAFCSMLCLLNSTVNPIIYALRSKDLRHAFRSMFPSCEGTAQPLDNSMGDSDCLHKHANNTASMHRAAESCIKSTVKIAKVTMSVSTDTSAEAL
Molecule `O=C(c1cccc2ccccc12)c1cn(CCN2CCOCC2)c2ccccc12` showed an IC50 of 46 nM.
The molecule `O=C(c1cccc2cc(N=C=S)ccc12)c1cn(CCN2CCOCC2)c2ccccc12` gave an IC50 of 530 nM.
On to `O=C(c1ccc(N=C=S)c2ccccc12)c1cn(CCN2CCOCC2)c2ccccc12`, for which the IC50 is 440 nM.
Molecule `O=C(c1cc(N=C=S)cc2ccccc12)c1cn(CCN2CCOCC2)c2ccccc12` registered an IC50 of 920 nM.
The same measure, in the same setting: the same measure for `O=C(c1cccc2ccccc12)c1cn(CCN2CCOCC2)c2cc(N=C=S)ccc12`: 160 nM.

A further assay has as its target T1, Cannabinoid receptor 1. Kind of assay: Binding affinity against brain Cannabinoid receptor 1 using [3H]CP-55940 as radioligand at 1.1 nM concentration.
With `Cc1c(C(=O)c2ccc(N=C=S)c3ccccc23)c2ccccc2n1CCN1CCOCC1`, the IC50 amounted to 690 nM.
